Converted amounts (≈) assume the structure as drawn.
Columns and labels:
[1] = system: Mycobacterium tuberculosis; assay: Antitubercular activity against Mycobacterium tuberculosis H37Rv ATCC 27294 after 28 days by agar dilution method; type: functional; conditions: H37Rv ATCC 27294, 672 h
Outline: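 Twofold serial dilutions incorporated into Middlebrook 7H11 agar with OADC, final 25–0.78 μg/mL. Inoculum from fresh 7H11/OADC slants, 1 mg/mL wet weight in 0.05% Tween 80 saline diluted 10⁻² (~10⁷ cfu/mL); 5 μL spotted per tube.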

SK-N-SH = assay: Cytotoxicity against human SK-N-SH cells after 48 hrs after MTT assay; type: cell-based
Outline: (§1)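 Cells grown in DMEM with 10% FBS, 37 °C, 5% CO₂. Seeded in 96-well plates and preincubated 24 h before compound, tested at 1, 10, 100, 1000 μM in triplicate wells, 48 h continuous exposure. MTT (10 μL of 5%) added for 60 min, stain eluted with DMSO, absorbance read at 560 nm. IC50 from dose–response curves versus control; mean ± SD of three experiments.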

HeLa = assay: Cytotoxicity against human HeLa cells after 48 hrs after MTT assay; type: cell-based; outline: as §1
A549 = assay: Cytotoxicity against human A549 cells after 48 hrs after MTT assay; type: cell-based; conditions: A549, 48 h; outline: as §1
DU-145 = assay: Cytotoxicity against human DU145 cells after 48 hrs after MTT assay; type: cell-based; conditions: DU-145, 48 h
Outline: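 Cells kept in MEM with nonessential amino acids, 1 mM sodium pyruvate, bovine insulin, 10% FBS. Seeded in 96-well plates and preincubated 24 h, then exposed 48 h to 1, 10, 100, 1000 μM in triplicate wells. MTT (10 μL of 5%) for 60 min, DMSO elution, absorbance read at 560 nm. IC50 versus control absorbance; mean ± SD of three experiments.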

[2] = Selectivity index ratio of IC50 for human A549 cells to MIC for Mycobacterium tuberculosis H37Rv ATCC 27294; type: functional
[3] = Selectivity index ratio of IC50 for human SK-N-SH cells to MIC for Mycobacterium tuberculosis H37Rv ATCC 27294; type: functional
[4] = Selectivity index ratio of IC50 for human DU145 cells to MIC for Mycobacterium tuberculosis H37Rv ATCC 27294; type: functional, DU-145
[5] = Selectivity index ratio of IC50 for human HeLa cells to MIC for Mycobacterium tuberculosis H37Rv ATCC 27294; type: functional
[6] = system: Mycobacterium tuberculosis; assay: Ratio of ethambutol MIC to compound MIC against Mycobacterium tuberculosis H37Rv ATCC 27294; type: functional
[7] = system: Mycobacterium tuberculosis; assay: Ratio of pyrazinamide MIC to compound MIC against Mycobacterium tuberculosis H37Rv ATCC 27294; type: functional

Row | SMILES | MIC [1] | IC50 (SK-N-SH) | IC50 (HeLa) | IC50 (A549) | IC50 (DU-145) | other results
1 | CC(c1ccc2c(c1)c1ccccc1n2C)n1cc(-c2ccccc2)nn1 (stereo unspecified) | 71 µM (≈ 25 µg/mL) |  |  |  |  | 
2 | CCCc1cn(C(C)c2ccc3c(c2)c2ccccc2n3C)nn1 (stereo unspecified) | 78 µM (≈ 24.8 µg/mL) |  |  |  |  | 
3 | CCCCc1cn(C(C)c2ccc3c(c2)c2ccccc2n3C)nn1 (stereo unspecified) | 75.3 µM (≈ 25 µg/mL) |  |  |  |  | 
4 | CCCCCCc1cn(C(C)c2ccc3c(c2)c2ccccc2n3C)nn1 (stereo unspecified) | 70 µM (≈ 25.2 µg/mL) |  |  |  |  | 
5 | CC(c1ccc2c(c1)c1ccccc1n2C)n1cc(CO)nn1 (stereo unspecified) | 81.7 µM (≈ 25 µg/mL) |  |  |  |  | 
6 | CC(c1ccc2c(c1)c1ccccc1n2C)n1cc(COCc2ccccc2)nn1 (stereo unspecified) | 63.1 µM (≈ 25 µg/mL) |  |  |  |  | 
7 | CC(c1ccc2c(c1)c1ccccc1n2C)n1cc(-c2ccccc2[N+](=O)[O-])nn1 (stereo unspecified) | 31.5 µM (≈ 12.5 µg/mL) |  |  |  |  | 
8 | CC(c1ccc2c(c1)c1ccccc1n2C)n1cc(-c2ccc(C(C)(C)C)cc2)nn1 (stereo unspecified) | 30.6 µM (≈ 12.5 µg/mL) |  |  |  |  | 
9 | CC(c1ccc2oc3ccccc3c2c1)n1cc(-c2ccccc2)nn1 (stereo unspecified) | 18.4 µM (≈ 6.24 µg/mL) |  |  |  |  | 
10 | CCCc1cn(C(C)c2ccc3oc4ccccc4c3c2)nn1 (stereo unspecified) | 41 µM (≈ 12.5 µg/mL) |  |  |  |  | 
11 | CCCCc1cn(C(C)c2ccc3oc4ccccc4c3c2)nn1 (stereo unspecified) | 39.2 µM (≈ 12.5 µg/mL) |  |  |  |  | 
12 | CCCCCCc1cn(C(C)c2ccc3oc4ccccc4c3c2)nn1 (stereo unspecified) | 18 µM (≈ 6.25 µg/mL) |  |  |  |  | 
13 | CC(c1ccc2oc3ccccc3c2c1)n1cc(CO)nn1 (stereo unspecified) | 85.3 µM (≈ 25 µg/mL) |  |  |  |  | 
14 | CC(c1ccc2oc3ccccc3c2c1)n1cc(COCc2ccccc2)nn1 (stereo unspecified) | 65.2 µM (≈ 25 µg/mL) |  |  |  |  | 
15 | CC(c1ccc2oc3ccccc3c2c1)n1cc(-c2ccccc2[N+](=O)[O-])nn1 (stereo unspecified) | 16.3 µM (≈ 6.27 µg/mL) |  |  |  |  | 
16 | CC(c1ccc2oc3ccccc3c2c1)n1cc(-c2ccc(C(C)(C)C)cc2)nn1 (stereo unspecified) | 15.8 µM (≈ 6.25 µg/mL) |  |  |  |  | 
17 | CC(c1ccc2sc3ccccc3c2c1)n1cc(-c2ccccc2)nn1 (stereo unspecified) | 4.4 µM (≈ 1.56 µg/mL) | 291 µM | 329 µM | 444 µM | 90 µM | 
18 | CCCc1cn(C(C)c2ccc3sc4ccccc4c3c2)nn1 (stereo unspecified) | 9.75 µM (≈ 3.13 µg/mL) | 93 µM | 87 µM | 68 µM | 96 µM | 
19 | CCCCc1cn(C(C)c2ccc3sc4ccccc4c3c2)nn1 (stereo unspecified) | 4.66 µM (≈ 1.56 µg/mL) | 101 µM | 62 µM | 80 µM | 107 µM | 
20 | CCCCCCc1cn(C(C)c2ccc3sc4ccccc4c3c2)nn1 (stereo unspecified) | 4.3 µM (≈ 1.56 µg/mL) |  |  |  |  | 

Row | SMILES | MIC [1] | IC50 (SK-N-SH) | IC50 (HeLa) | IC50 (A549) | IC50 (DU-145) | other results
21 | CC(c1ccc2sc3ccccc3c2c1)n1cc(CO)nn1 (stereo unspecified) | 20.2 µM (≈ 6.25 µg/mL) |  |  |  |  | 
22 | CC(c1ccc2sc3ccccc3c2c1)n1cc(COCc2ccccc2)nn1 (stereo unspecified) | 7.84 µM (≈ 3.13 µg/mL) | 103 µM | 438 µM | 189 µM | 225 µM | 
23 | CC(c1ccc2sc3ccccc3c2c1)n1cc(-c2ccccc2[N+](=O)[O-])nn1 (stereo unspecified) | 3.9 µM (≈ 1.56 µg/mL) | 386 µM | 136 µM | 190 µM | 126 µM | 
24 | CC(c1ccc2sc3ccccc3c2c1)n1cc(-c2ccc(C(C)(C)C)cc2)nn1 (stereo unspecified) | 1.89 µM (≈ 0.778 µg/mL) | 260 µM | 191 µM | 482 µM | 105 µM | Ratio [2]: 55; Ratio [3]: 55; Ratio [4]: 55; Ratio [5]: 55; Ratio [6]: 4; Ratio [7]: 26
25 | Cc1ccc(-c2cn(C(C)c3ccc4sc5ccccc5c4c3)nn2)cc1 (stereo unspecified) | 8.48 µM (≈ 3.13 µg/mL) | 32 µM | 164 µM | 108 µM | 174 µM | 
26 | CC(c1ccc2sc3ccccc3c2c1)n1cc(CCc2ccccc2)nn1 (stereo unspecified) | 8.17 µM (≈ 3.13 µg/mL) |  | 79 µM | 78 µM | 100 µM | 
27 | CC(c1ccc2sc3ccccc3c2c1)n1cc(-c2ccc([N+](=O)[O-])cc2)nn1 (stereo unspecified) | 3.9 µM (≈ 1.56 µg/mL) | 30 µM | 210 µM | 852 µM | 138 µM | 
28 | CC(c1ccc2sc3ccccc3c2c1)n1cc(-c2ccsc2)nn1 (stereo unspecified) | 34.6 µM (≈ 12.5 µg/mL) |  |  |  |  | 
29 | COc1ccc2cc(-c3cn(C(C)c4ccc5sc6ccccc6c5c4)nn3)ccc2c1 (stereo unspecified) | 28.7 µM (≈ 12.5 µg/mL) |  |  |  |  | 
30 | CC(c1ccc2sc3ccccc3c2c1)n1cc(-c2cc3ccccc3c3ccccc23)nn1 (stereo unspecified) | 54.9 µM (≈ 25 µg/mL) |  |  |  |  | 
31 | CC(c1ccc2sc3ccccc3c2c1)n1cc(-c2ccc(-c3ccccc3)cc2)nn1 (stereo unspecified) | 14.5 µM (≈ 6.26 µg/mL) |  |  |  |  | 
32 | CC(c1ccc2sc3ccccc3c2c1)n1cc(-c2ccc(Cl)cc2Cl)nn1 (stereo unspecified) | 3.68 µM (≈ 1.56 µg/mL) | 477 µM | 162 µM | 400 µM | 150 µM | 
33 | CC(c1ccc2sc3ccccc3c2c1)n1cc(-c2ccc(F)cc2Cl)nn1 (stereo unspecified) | 1.91 µM (≈ 0.779 µg/mL) | 342 µM | 155 µM | 249 µM | 147 µM | Ratio [2]: 55; Ratio [3]: 55; Ratio [4]: 55; Ratio [5]: 55; Ratio [6]: 4; Ratio [7]: 26
34 | CC(c1ccc2sc3ccccc3c2c1)n1cc(-c2ccc(Br)cc2F)nn1 (stereo unspecified) | 3.45 µM (≈ 1.56 µg/mL) | 76 µM | 457 µM | 219 µM | 222 µM | 
35 | CC(c1ccc2sc3ccccc3c2c1)n1cc(-c2cc(F)ccc2F)nn1 (stereo unspecified) | 3.98 µM (≈ 1.56 µg/mL) | 21 µM | 96 µM | 272 µM | 767 µM | 
36 | CC(c1ccc2sc3ccccc3c2c1)n1cc(-c2cc(F)cc(F)c2Cl)nn1 (stereo unspecified) | 12.5 µM (≈ 5.32 µg/mL) | 46 µM | 116 µM | 507 µM | 120 µM | 
37 | CC[C@@H](CO)NCCN[C@@H](CC)CO [ETHAMBUTOL] | 7.6 µM (≈ 1.55 µg/mL) |  |  |  |  | 
38 | NNC(=O)c1ccncc1 [ISONIAZID] | 0.37 µM (≈ 0.0507 µg/mL) |  |  |  |  | 
39 | NC(=O)c1cnccn1 [PYRAZINAMIDE] | 50.1 µM (≈ 6.17 µg/mL) |  |  |  |  | 

Reference: ChEMBL document CHEMBL2046404, “Design, synthesis, and structure-activity correlations of novel dibenzo[b,d]furan, dibenzo[b,d]thiophene, and N-methylcarbazole clubbed 1,2,3-triazoles as potent inhibitors of Mycobacterium tuberculosis” (J Med Chem, 2012)
